Reference: ChEMBL document CHEMBL4196178, “Structure-Based Drug Design of Potent Pyrazole Derivatives against Rhinovirus Replication” (J Med Chem, 2018)
Activity calls are given as the source filed them. The calls are words filed in the database; no cut-off is given here.

Legend:
[1] = Cytotoxicity against human HeLa Rh cells assessed as reduction in cell viability after 3 days by MTS assay; format: cell-based
[2] = Selectivity index, ratio of CC50 for human HeLa Rh cells to EC50 for Rhinovirus B14 capsid infected in human HeLa Rh cells; format: toxicity, cell-based; conditions: read-out: Ratio CC50/EC50
Method in brief: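 SI = CC₅₀/EC₅₀ for RV-B14 in HeLa Rh cells, both from the same 3-day 35 °C MTS CPE assay. CC₅₀ was obtained by light-microscope scoring of compound-treated uninfected cells, and EC₅₀ from MTS dose-response. Both values were derived by logarithmic interpolation and reported as median ± median absolute deviation.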

[3] = target: T1, VP1 capsid protein (Human rhinovirus sp.) (UniProt Q7T664); assay: Inhibition of Rhinovirus B14 capsid infected in human HeLa Rh cells assessed as reduction in viral replication at 1 uM administered 2 hrs before infection measured after 8 hrs post infection by RT-qPCR analysis; format: cell-based
T1 sequence (whole entry): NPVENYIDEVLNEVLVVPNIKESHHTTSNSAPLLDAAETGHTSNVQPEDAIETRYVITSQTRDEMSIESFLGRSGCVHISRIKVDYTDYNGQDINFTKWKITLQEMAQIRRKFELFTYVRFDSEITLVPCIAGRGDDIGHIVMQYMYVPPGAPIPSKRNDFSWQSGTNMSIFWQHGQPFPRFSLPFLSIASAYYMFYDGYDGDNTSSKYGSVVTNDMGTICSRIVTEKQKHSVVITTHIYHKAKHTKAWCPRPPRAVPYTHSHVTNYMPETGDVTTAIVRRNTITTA
Method in brief: (§1)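 HeLa Rh cells adhered overnight, then given 1 µM compound 2 h before, at, or 2, 4 or 6 h after RV-B14 infection. Untreated infected cells served as controls. Cells lysed at 8 h post-infection, DNases heat-inactivated at 75 °C for 15 min. Intracellular viral RNA measured by SYBR one-step qRT-PCR against a gBlock standard series, reported as genome equivalents per sample.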

rhinovirus B14 [4] = assay: Antiviral activity against Rhinovirus B14 infected in human HeLa Rh cells assessed as reduction in viral replication at 1 uM administered at the time of infection measured after 8 hrs post infection by RT-qPCR analysis; format: functional, organism-based; method in brief: as §1
rhinovirus B14 [5] = assay: Antiviral activity against Rhinovirus B14 infected in human HeLa Rh cells assessed as reduction in viral replication at 1 uM administered at >= 2 hrs post infection measured after 8 hrs post infection by RT-qPCR analysis; format: functional, organism-based; method in brief: as §1
[6] = target: T1, VP1 capsid protein (Human rhinovirus sp.); assay: Inhibition of Rhinovirus B14 capsid infected in human HeLa Rh cells assessed as number of wells with full cytopathic effect at 4 times EC50 concentration after 1st passage measured after 3 days by MTS assay relative to control; format: cell-based; set-up: scale not given: the % may be the effect or the level left
Method in brief: (§2)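 Confluent HeLa cells were infected with wild-type RV-B14 with compound present at 1x, 2x or 4x in vitro EC₅₀, n=4 wells. Supernatant was diluted 1:10 onto fresh HeLa cells with compound, for four passages. Value is percentage of wells with full CPE.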

[7] = target: T1, VP1 capsid protein (Human rhinovirus sp.); assay: Inhibition of Rhinovirus B14 capsid infected in human HeLa Rh cells assessed as number of wells with full cytopathic effect at 2 times EC50 concentration after 1st passage measured after 3 days by MTS assay relative to control; format: cell-based; set-up: scale not given: the % may be the effect or the level left; method in brief: as §2
[8] = target: T1, VP1 capsid protein (Human rhinovirus sp.); assay: Inhibition of Rhinovirus B14 capsid infected in human HeLa Rh cells assessed as number of wells with full cytopathic effect at EC50 concentration after 1st passage measured after 3 days by MTS assay relative to control; format: cell-based; set-up: scale not given: the % may be the effect or the level left; method in brief: as §2
rhinovirus B14 [9] = assay: Inhibition of Rhinovirus B14 capsid infected in human HeLa Rh cells assessed as number of wells with full cytopathic effect at 4 times EC50 concentration after 2nd passage measured after 3 days by MTS assay relative to control; format: functional; set-up: scale not given: the % may be the effect or the level left; method in brief: as §2
[10] = target: T1, VP1 capsid protein (Human rhinovirus sp.); assay: Inhibition of Rhinovirus B14 capsid infected in human HeLa Rh cells assessed as number of wells with full cytopathic effect at 2 times EC50 concentration after 2nd passage measured after 3 days by MTS assay relative to control; format: cell-based; set-up: scale not given: the % may be the effect or the level left; method in brief: as §2
[11] = target: T1, VP1 capsid protein (Human rhinovirus sp.); assay: Inhibition of Rhinovirus B14 capsid infected in human HeLa Rh cells assessed as number of wells with full cytopathic effect at EC50 concentration after 2nd passage measured after 3 days by MTS assay relative to control; format: cell-based; set-up: scale not given: the % may be the effect or the level left; method in brief: as §2
[12] = target: T1, VP1 capsid protein (Human rhinovirus sp.); assay: Inhibition of Rhinovirus B14 capsid infected in human HeLa Rh cells assessed as number of wells with full cytopathic effect at 4 times EC50 concentration after 3rd passage measured after 3 days by MTS assay relative to control; format: cell-based; set-up: scale not given: the % may be the effect or the level left; method in brief: as §2
[13] = target: T1, VP1 capsid protein (Human rhinovirus sp.); assay: Inhibition of Rhinovirus B14 capsid infected in human HeLa Rh cells assessed as number of wells with full cytopathic effect at 2 times EC50 concentration after 3rd passage measured after 3 days by MTS assay relative to control; format: cell-based; set-up: scale not given: the % may be the effect or the level left; method in brief: as §2
[14] = target: T1, VP1 capsid protein (Human rhinovirus sp.); assay: Inhibition of Rhinovirus B14 capsid infected in human HeLa Rh cells assessed as number of wells with full cytopathic effect at EC50 concentration after 3rd passage measured after 3 days by MTS assay relative to control; format: cell-based; set-up: scale not given: the % may be the effect or the level left; method in brief: as §2
[15] = target: T1, VP1 capsid protein (Human rhinovirus sp.); assay: Inhibition of Rhinovirus B14 capsid infected in human HeLa Rh cells assessed as number of wells with full cytopathic effect at 4 times EC50 concentration after 4th passage measured after 3 days by MTS assay relative to control; format: cell-based; set-up: scale not given: the % may be the effect or the level left; method in brief: as §2
[16] = target: T1, VP1 capsid protein (Human rhinovirus sp.); assay: Inhibition of Rhinovirus B14 capsid infected in human HeLa Rh cells assessed as number of wells with full cytopathic effect at 2 times EC50 concentration after 4th passage measured after 3 days by MTS assay relative to control; format: cell-based; set-up: scale not given: the % may be the effect or the level left; method in brief: as §2
[17] = target: T1, VP1 capsid protein (Human rhinovirus sp.); assay: Inhibition of Rhinovirus B14 capsid infected in human HeLa Rh cells assessed as number of wells with full cytopathic effect at EC50 concentration after 4th passage measured after 3 days by MTS assay relative to control; format: cell-based; set-up: scale not given: the % may be the effect or the level left; method in brief: as §2
[18] = target: T1, VP1 capsid protein (Human rhinovirus sp.); assay: Inhibition of capsid of VP1 A150V mutant harboring Rhinovirus B14 assessed as reduction of virus induced cytopathic effect at 4 times EC50 concentration after 4th passage measured after 3 days by MTS assay
[19] = target: T1, VP1 capsid protein (Human rhinovirus sp.); assay: Inhibition of capsid of VP1 C199W mutant harboring Rhinovirus B14 assessed as reduction of virus induced cytopathic effect at 1 times EC50 concentration after 4th passage measured after 3 days by MTS assay
[20] = target: T1, VP1 capsid protein (Human rhinovirus sp.); assay: Inhibition of capsid of VP1 N105S mutant harboring Rhinovirus B14 assessed as reduction of virus induced cytopathic effect at 2 times EC50 concentration after 4th passage measured after 3 days by MTS assay

SMILES: Cc1noc(C)c1-c1ccc(CC(O)c2ccc(-n3cncn3)cc2)c([N+](=O)[O-])c1 (racemic)
- CC50 at 72 h [1]: > 256 µM

SMILES: O=[N+]([O-])c1cc(Br)ccc1CC(O)c1ccc(-n2cncn2)cc1 (racemic)
- CC50 at 72 h [1]: 39 µM
- selectivity ratio [2]: 156

SMILES: O=[N+]([O-])c1cc(Br)ccc1CC(O)c1ccc(-c2ccncc2)cc1 (racemic)
- CC50 at 72 h [1]: > 250 µM
- selectivity ratio [2]: > 424

SMILES: O=[N+]([O-])c1cc(-c2cccs2)ccc1CC(O)c1ccc(-c2ccncc2)cc1 (racemic)
- CC50 at 72 h [1]: > 248 µM
- selectivity ratio [2]: > 191

SMILES: Cn1nc(C(F)(F)F)cc1-c1ccc(CC(O)c2ccc(-c3ccncc3)cc2)c([N+](=O)[O-])c1 (racemic)
- CC50 at 72 h [1]: > 100 µM
- selectivity ratio [2]: > 100

SMILES: O=[N+]([O-])c1cc(Br)ccc1CC(O)c1ccc(-n2cccn2)cc1 (racemic)
- CC50 at 72 h [1]: 22.5 µM
- selectivity ratio [2]: 90

SMILES: Cn1cc(-c2ccc(CC(O)c3ccc(-n4cncn4)cc3)c([N+](=O)[O-])c2)cn1 (racemic)
- CC50 at 72 h [1]: 256 to 699 µM
- selectivity ratio [2]: 1420 to 3880
- inhibition [3]: Active
- Activity (rhinovirus B14 [4]): Active
- Activity (rhinovirus B14 [5]): inactive
- Activity [6]: 0%
- Activity [7]: 0%
- Activity [8]: 0%
- Activity (rhinovirus B14 [9]): 0%
- Activity [10]: 0%
- Activity [11]: 50%
- Activity [12]: 0%
- Activity [13]: 25%
- Activity [14]: 75%
- Activity [15]: 0%
- Activity [16]: 50%
- Activity [17]: 100%
- inhibition [18]: inactive
- inhibition [19]: Active
- inhibition [20]: Active

SMILES: O=[N+]([O-])c1cc(F)ccc1CC(O)c1ccc(-n2cccn2)cc1 (racemic)
- CC50 at 72 h [1]: > 100 µM
- selectivity ratio [2]: > 12

SMILES: Cc1noc(C)c1-c1ccc(CC(O)c2ccc(-n3cccn3)cc2)c([N+](=O)[O-])c1 (racemic)
- CC50 at 72 h [1]: 14 µM

SMILES: Cc1cc(CCCOc2c(C)cc(-c3noc(C(F)(F)F)n3)cc2C)on1 [PLECONARIL]
- CC50 at 72 h [1]: > 131 µM
- selectivity ratio [2]: > 4040
- inhibition [3]: Active
- Activity (rhinovirus B14 [4]): Active
- Activity (rhinovirus B14 [5]): inactive
- Activity [6]: 0%
- Activity [7]: 0%
- Activity [8]: 0%
- Activity (rhinovirus B14 [9]): 0%
- Activity [10]: 0%
- Activity [11]: 100%
- Activity [12]: 25%
- Activity [13]: 100%
- Activity [14]: 100%
- Activity [15]: 25%
- Activity [16]: 100%
- Activity [17]: 100%
